These results are taken from ChEMBL document CHEMBL3352716 (ACS Med Chem Lett, 2014).

In assay [1] the test system is K562. Description: Antiproliferative activity against human K562 cells assessed as growth inhibition after 72 hrs by MTT assay. The assay is classed as functional, cell-based. As to conditions: K562, 72 h. In outline:
(§1)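 MTT proliferation assay on human K562 leukaemia, MCF-7 breast adenocarcinoma, Bel-7402 hepatocellular carcinoma and MGC-803 gastric cancer cells. Drug exposure 72 h. IC50 is the concentration inhibiting 50% of cell growth. Means ± SD, n = 3.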

For assay [2], the system named is MCF7. Description: Antiproliferative activity against human MCF7 cells assessed as growth inhibition after 72 hrs by MTT assay. The format is functional, cell-based. To be noted: MCF7, 72 h. Summed up: as §1
The nature of assay [3]: Antiproliferative activity against human Bel7402 cells assessed as growth inhibition after 72 hrs by MTT assay. The format is functional, cell-based. As to conditions: Bel-7402, 72 h. Summed up: as §1
Assay [4] deals with MGC-803. Description: Antiproliferative activity against human MGC803 cells assessed as growth inhibition after 72 hrs by MTT assay. The assay is classed as functional, cell-based. To be noted: MGC-803, 72 h. Summed up:
as §1

Assay [5] can be described thus: Anticancer activity against ABCB1-overexpressing human SW620/AD300 cells by MTT assay. The format is functional, cell-based. To be noted: SW-620. Summed up: (§2)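 MTT cytotoxicity run on paired parental and transporter-overexpressing lines: SW620 vs ABCB1-overexpressing SW620/AD300, and NCI-H460 vs ABCG2-overexpressing NCI-H460/MX20. IC50 is the concentration inhibiting 50% of cell growth. Concentrations tested up to 100 μM.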

Assay [6] in a line: Anticancer activity against human Bel7402 cells assessed as growth inhibition by MTT assay. The assay is classed as functional, cell-based. As to conditions: Bel-7402. In outline: (§3)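 Toxicity compared on human normal liver L-02 cells and human liver cancer Bel-7402 cells run side by side. Survival curves by MTT after 72 h treatment. IC50 is the concentration inhibiting 50% of cell growth.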

The test system of assay [7] is NCI-H460. Kind of assay: Anticancer activity against human NCI-H460 cells by MTT assay. The assay is classed as functional, cell-based. In outline:
as §2

A short description of assay [8]: Anticancer activity against ABCG2-overexpressing human NCI-H460/MX20 cells by MTT assay. The format is functional, cell-based. In outline:
as §2

The nature of assay [9]: Cytotoxicity against human L02 cells by MTT assay. The assay is classed as cell-based. In outline: as §3
Assay [10] has as its system SW-620. Description: Anticancer activity against human SW620 cells by MTT assay. The format is functional, cell-based. Summed up:
as §2

The test system of assay [11] is Bel-7402. Kind of assay: Selectivity index, ratio of IC50 for human L02 cells to ratio of IC50 for human Bel-7402 cells. The assay is classed as functional. Summed up:
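Selectivity index is IC50 on normal L-02 liver cells divided by IC50 on Bel-7402 tumour cells. Both IC50 values come from MTT survival curves after 72 h exposure.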

The structures appear in SMILES notation. Bounds are passed on as bounds.

Regarding `C=C1C(=O)[C@]23[C@H](OC(=O)c4ccc(N(CCCl)CCCl)cc4)[C@H]1CC[C@H]2[C@@]12CO[C@@]3(O)[C@@H](O)[C@@H]1C(C)(C)CCC2=O`, the IC50 in [1] turned out to be 1170 nM; in assay [2], 0.67 µM; in assay [3], 900 nM; in assay [4], 1.6 µM.
The like results for `C=C1C(=O)[C@]23[C@H](OC(=O)CCC(=O)N[C@@H](Cc4ccc(N(CCCl)CCCl)cc4)C(=O)OC)[C@H]1CC[C@H]2[C@@]12CO[C@@]3(O)[C@@H](O)[C@@H]1C(C)(C)CCC2=O` were, in that order, 1660 nM, 2.88 µM, 1410 nM and 3.39 µM.
Taken in the same sequence, the figures for `C=C1C(=O)[C@]23[C@H](OC(=O)CCCc4ccc(N(CCCl)CCCl)cc4)[C@H]1CC[C@H]2[C@@]12CO[C@@]3(O)[C@@H](O)[C@@H]1C(C)(C)CCC2=O` were 2370 nM, 2.25 µM, 2530 nM and 3.95 µM.
As to `C=C1C(=O)[C@]23[C@H](OC(=O)[C@H](Cc4ccc(N(CCCl)CCCl)cc4)NC=O)[C@H]1CC[C@H]2[C@@]12CO[C@@]3(O)[C@@H](O)[C@@H]1C(C)(C)CC[C@@H]2O`, the IC50 in assay [1] came to 7030 nM; in [2] it was 14.6 µM; in [3] it was 3840 nM; in assay [4] it was 7.1 µM.
In the case of `C=C1C(=O)[C@]23[C@H](O)[C@H]1CC[C@H]2[C@@]12CO[C@]3(O)[C@@H](O)[C@@H]1C(C)(C)CC[C@@H]2O` [ORIDONIN], the IC50 turned out to be 4.67 µM in [5]; 7.48 µM in assay [6]; 17.1 µM in [7]; 21.7 µM in [8]; 17.8 µM in [9]; 6.26 µM in [10]. Besides, the “Ratio IC50” value in [11] was 2.38.
For the molecule `C=C1C(=O)[C@]23[C@H](OC(=O)[C@H](Cc4ccc(N(CCCl)CCCl)cc4)NC(=O)OC(C)(C)C)[C@H]1CC[C@H]2[C@@]12CO[C@@]3(O)[C@@H](O)[C@@H]1C(C)(C)CC[C@@H]2O`, the IC50 in assay [1] is 1410 nM; in assay [2], 3.22 µM; in [3] it was 2360 nM; in assay [4] it was 6.72 µM.
Take `C=C1C(=O)[C@]23[C@H](OC(=O)CCCc4ccc(N(CCCl)CCCl)cc4)[C@H]1CC[C@H]2[C@@]12CO[C@@]3(O)[C@@H](O)[C@@H]1C(C)(C)CC[C@@H]2O`: the IC50 in assay [1] turned out to be 2280 nM; in assay [2] it was 1.32 µM; in assay [5] it was 2.28 µM; in assay [6], 1.43 µM; in assay [3], 1430 nM; in assay [7], 4.81 µM. Further, the IC50 amounted to 7.26 µM in [8], 9.62 µM in [9], 2.7 µM in [10] and 2.02 µM in [4]. Further, the “Ratio IC50” value in assay [11] was 6.73.
On to `C=C1C(=O)[C@]23[C@H](OC(=O)CCC(=O)N[C@@H](Cc4ccc(N(CCCl)CCCl)cc4)C(=O)OC)[C@H]1CC[C@H]2[C@@]12CO[C@@]3(O)[C@@H](O)[C@@H]1C(C)(C)CC[C@@H]2O`, for which the IC50 is 9010 nM in [1]; 14.4 µM in assay [2]; 14.9 µM in [5]; 8350 nM in [3]; 28.4 µM in [7]; greater than 100 µM in assay [8]. Also, the IC50 in [10] is 14 µM; in assay [4], 9.3 µM.
As to `C=C1C(=O)[C@]23[C@H](OC(=O)CCCC(=O)N[C@@H](Cc4ccc(N(CCCl)CCCl)cc4)C(=O)OC)[C@H]1CC[C@H]2[C@@]12CO[C@@]3(O)[C@@H](O)[C@@H]1C(C)(C)CC[C@@H]2O`, the IC50 in assay [1] is 5740 nM; in [2] it was 12.9 µM; in assay [3] it was 7910 nM; in [4] it was 6.92 µM.
The like results for `C=C1C(=O)[C@]23[C@H](OC(=O)CCCc4ccc(N(CCCl)CCCl)cc4)[C@H]1CC[C@H]2[C@@]12CO[C@@]3(O)[C@@H](O)[C@@H]1C(C)(C)CC[C@@H]2OC(C)=O` were, in that order, 1100 nM, 0.79 µM, 1370 nM and 2.25 µM.
With `N[C@@H](Cc1ccc(N(CCCl)CCCl)cc1)C(=O)O` [MELPHALAN], the IC50 in assay [1] stood at 33400 nM; in assay [2], 19.6 µM; in [3], 24800 nM; in assay [4], 36.9 µM.
On to `O=C(O)CCCc1ccc(N(CCCl)CCCl)cc1` [CHLORAMBUCIL], for which the IC50 in [1] was determined as 60100 nM; in assay [2], 80.5 µM; in assay [6] it was 49.3 µM; in [3], 49300 nM; in assay [9] it was 106 µM; in assay [4], 134 µM. Moreover, the “Ratio IC50” value in assay [11] is 2.14.
In the case of `C=C1C(=O)[C@]23[C@H](OC(=O)CCC(=O)N[C@@H](Cc4ccc(N(CCCl)CCCl)cc4)C(=O)OC)[C@H]1CC[C@H]2[C@@]12CO[C@@]3(O)[C@@H](O)[C@@H]1C(C)(C)CC[C@@H]2OC(C)=O`, the IC50 in [1] came to 1730 nM; in [2] it was 3.63 µM; in assay [3] it was 2560 nM; in [4], 4.71 µM.
The like results for `C=C1C(=O)[C@]23[C@H](OC(=O)c4ccc(N(CCCl)CCCl)cc4)[C@H]1CC[C@H]2[C@@]12CO[C@@]3(O)[C@@H](O)[C@@H]1C(C)(C)CC[C@@H]2OC(C)=O` were, in that order, 1350 nM, 0.91 µM, 2410 nM and 3.76 µM.
